# Measured values: ChEMBL document CHEMBL2331342, “Synthesis, in vitro antiplatelet activity and molecular modelling studies of 10-substituted 2-(1-piperazinyl)pyrimido[1,2-a]benzimidazol-4(10H)-ones” (Eur J Med Chem, 2013)
# Tests used:
# Format in all cases: functional, cell-free
# [1] = Antiplatelet activity against collagen A23187-induced platelet aggregation in human plasma preincubated for 2 mins before addition of inducer by turbidimetric method
# Summary of the method: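 Human PRP from citrated blood of healthy volunteers (9:1 with 130 mM trisodium citrate, spun 100 g 30 min). Preincubated with compound or DMSO 37 °C 2 min, then A23187 added (final 20.0 μM). Born turbidimetric aggregometry; light transmission at 3 min. At least five concentrations; IC50 from inhibition–concentration curve versus solvent control, mean ±SD of at least five platelet batches.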
# [2] = Antiplatelet activity against collagen collagen-induced platelet aggregation in human plasma preincubated for 2 mins before addition of inducer by turbidimetric method
# Summary of the method: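 Platelet-rich plasma prepared from healthy volunteers' blood in 130 mM trisodium citrate (9:1), centrifuged 100 g, 30 min. After 2 min at 37 °C with compound or DMSO, bovine tendon collagen added (final 5.0 μg/mL). Born turbidimetric method, light transmission at 3 min. IC50 derived from inhibition–concentration curve (≥5 concentrations) relative to solvent control; mean ±SD, ≥5 platelet batches.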
# [3] = Antiplatelet activity against collagen ADP-induced platelet aggregation in human plasma preincubated for 2 mins before addition of inducer by turbidimetric method
# Summary of the method: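 Citrated PRP (blood:130 mM trisodium citrate 9:1, centrifuged 100 g for 30 min) from healthy human donors. Compound or DMSO preincubation at 37 °C for 2 min before ADP (final 5.0 μM). Turbidimetric (Born) read of light transmission after 3 min. IC50 from ≥5-concentration inhibition curve against solvent control; mean ±SD over at least five platelet batches.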
Structure (SMILES),IC50 [1] [µM],IC50 [2] [µM],IC50 [3] [µM]
CCN(CC)c1cc(=O)n2c3ccccc3n(CC)c2n1,> 1000,75,> 1000
COc1c(C)cnc(Cn2c3ccccc3n3c(=O)cc(N4CCNCC4)nc23)c1C,56,49,33
CCN(CC)c1cc(=O)nc2n(CC)c3ccccc3n12,415,75,> 1000
O=c1cc(N2CCNCC2)nc2oc3ccc(Cl)cc3n12,13,8.8,3.6
Cc1[nH]c(=O)c(C#N)cc1-c1ccncc1 [MILRINONE],14,12,11
CC(C)n1c2ccccc2n2c(=O)cc(N3CCNCC3)nc12,142,77,116
O=C1CCc2cc(OCCCCc3nnnn3C3CCCCC3)ccc2N1 [CILOSTAZOL],109,40,73
CC(=O)Oc1ccccc1C(=O)O [ASPIRIN],> 1000,183,> 1000

# The remaining lines, values ahead:
IC50 [1] [µM],IC50 [2] [µM],IC50 [3] [µM],Structure (SMILES)
75,15,53,O=c1cc(N2CCNCC2)nc2n(CCc3ccccc3)c3ccccc3n12
143,27,90,O=c1cc(N2CCNCC2)nc2n(Cc3ccccc3)c3ccccc3n12
13,13,16,CCN(CC)CCn1c2ccccc2n2c(=O)cc(N3CCNCC3)nc12
206,55,127,CCn1c2ccccc2n2c(=O)cc(N3CCNCC3)nc12
60,31,26,CSCn1c2ccccc2n2c(=O)cc(N3CCNCC3)nc12
32,21,15,O=c1cc(N2CCNCC2)nc2n(Cc3ccncc3)c3ccccc3n12
23,9,15,O=c1cc(N2CCNCC2)nc2n(Cc3cccnc3)c3ccccc3n12
11,15,12,O=c1cc(N2CCNCC2)nc2n(CCN3CCOCC3)c3ccccc3n12
38,30,19,O=c1cc(N2CCNCC2)nc2n(Cc3ccccn3)c3ccccc3n12
42,28,16,O=c1cc(N2CCNCC2)nc2n(CCN3CCCC3)c3ccccc3n12
50,50,62,CCCn1c2ccccc2n2c(=O)cc(N3CCNCC3)nc12
175,172,163,CC(c1ccccc1)n1c2ccccc2n2c(=O)cc(N3CCNCC3)nc12 (stereo not drawn)
41,8,36,CN(C)CCn1c2ccccc2n2c(=O)cc(N3CCNCC3)nc12
